SENP8 block-1 = blocks human SENP8 cleavage of Nedd8 substrate; recombinant SENP8, Nedd8 substrate fluorescence; inhibition, % at 20 µM; actives 0.64% (n = 360,000); AID 602440; in the data active = inhibition mostly above about 40%, no sharp cut-off; inactive = mostly below about 27%
Apaf1 inhib = blocks human Apaf-1 apoptosome activity; actives 0.71% (n = 330,000); AID 489030; inhibition, % at 20 µM; reconstituted apoptosome caspase-3 activity, DEVD-Rh110 fluorescence; active = inhibition of at least 40% at 20 µM
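detection = Rh110 fluorescence intensity | test system = biochemical Apaf-1 apoptosome reconstitution | also added = cytochrome c and DEVD-Rh110 substrate | schedule = 30 min plus 50 min, RT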
SENP1 FRET inh = blocks the human SENP1 SUMO protease catalytic domain | recombinant SENP1 catalytic domain, CyPet-SUMO1-YPet FRET cleavage | actives 0.21% (n = 360,000) | AID 624204 | inhibition, % at 10 µM;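 active = inhibition at least 30% at 10 µM, raw YFP signal under a set limit, fluorescence ratio 0.5 to 1.5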
Target sequence (Q9P0U3 419-644 limits assumed): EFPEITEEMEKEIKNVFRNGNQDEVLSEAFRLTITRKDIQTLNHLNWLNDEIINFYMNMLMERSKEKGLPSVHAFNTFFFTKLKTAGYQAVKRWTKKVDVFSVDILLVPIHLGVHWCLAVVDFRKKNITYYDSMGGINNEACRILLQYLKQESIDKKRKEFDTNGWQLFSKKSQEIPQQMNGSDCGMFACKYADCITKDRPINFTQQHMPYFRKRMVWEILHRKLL
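System: Recombinant human SENP1 catalytic domain, His6-tagged | Incubation: Enzyme reaction for 50 min at room temperature, dark | Medium: Tris pH 8 with BME, BSA, NP40 and catalase | Also added: 25 nM SUMO1 FRET substrate | Compound: 10 µM single point, 0.5% DMSO | Measured by: FRET fluorescence in CFP and YFP emission channels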
SENP6 inh = inhibitors of human SENP6 protease | Recombinant SENP6 catalytic domain, aminoluciferin luminescence | inhibition, % at 10 µM | actives 1.8% (n = 330,000) | AID 2599;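 active = inhibition above about 50% at the single tested dose, limit read from the data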
Target sequence (Q9GZR1 628-1112 limits assumed): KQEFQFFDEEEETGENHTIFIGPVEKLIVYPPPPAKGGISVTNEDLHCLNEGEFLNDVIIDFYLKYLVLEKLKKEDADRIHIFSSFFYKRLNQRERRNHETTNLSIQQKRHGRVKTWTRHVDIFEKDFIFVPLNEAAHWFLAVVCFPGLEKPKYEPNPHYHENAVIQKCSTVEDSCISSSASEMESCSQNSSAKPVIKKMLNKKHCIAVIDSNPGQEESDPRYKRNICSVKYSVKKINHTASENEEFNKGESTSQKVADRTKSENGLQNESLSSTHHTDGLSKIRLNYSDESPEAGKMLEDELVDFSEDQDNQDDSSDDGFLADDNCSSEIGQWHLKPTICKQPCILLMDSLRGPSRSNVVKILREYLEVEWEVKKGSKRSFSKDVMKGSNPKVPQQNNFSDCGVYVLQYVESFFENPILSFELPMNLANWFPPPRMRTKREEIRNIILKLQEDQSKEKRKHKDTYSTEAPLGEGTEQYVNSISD
SENP8 block-2 = inhibitors of human SENP8 protease. Q96LD8. purified SENP8, Z-RLRGG-aminoluciferin cleavage, luminescence. inhibition, % at 10 µM. actives 1.2% (n = 330,000); in the data active = inhibition above about 50%
SENP7 inh = blocks the human protease SENP7 | recombinant SENP7, Z-RLRGG-aminoluciferin luminescence, 40 min | inhibition, % at 5 µM | actives 1.5% (n = 330,000);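 active = inhibition above about 50% at the single test dose, limit read from the data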
SENP8 confirm = human SENP8 inhibition, confirmed; shares compounds with SENP7 inh; Recombinant SENP8, Z-RLRGG-aminoluciferin luminescence, 60 min; AID 488912; inhibition, % at 12.5 µM; actives 40% (n = 6,200);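 active = mean inhibition across replicates above about 50%, limit read from the data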
SENP6 conf = confirmation of human SENP6 protease inhibitors. shares compounds with SENP7 inh. recombinant SENP6, Z-RLRGG-aminoluciferin luminescence. inhibition, % at 12.5 µM. actives 58% (n = 6,200)
SENP7 conf = human SENP7 inhibition, confirmed | shares compounds with SENP7 inh | recombinant SENP7, Z-RLRGG-aminoluciferin luminescence, 40 min | inhibition, % at 12.5 µM | actives 69% (n = 6,200) | AID 488917
Casp3 SENP sel = selectivity test for SENP inhibitors: human caspase-3 inhibition. actives 60% (n = 6,200). purified caspase-3, Z-DEVD-aminoluciferin luminescence, 60 min. AID 488918. shares compounds with SENP7 inh. inhibition, % at 12.5 µM;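 active = mean inhibition above about 50%, limit read from the data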
Luc interf = interferes with luciferase luminescence in SENP counter-screen; shares compounds with SENP7 inh; Pre-incubated SENP8/Z-RLRGG-aminoluciferin, luciferase luminescence interference; inhibition, % at 12.5 µM; actives 39% (n = 6,200); AID 488919;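 active = mean inhibition above about 50% when retested at one dose, limit read from the data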
Numbers stand for hits; - = inactive; . = not tested or not shown; ! = not confirmed by another sample. An excerpt weighted towards active compounds, which were near 2.9% of everything screened.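 Rule for the calls, unless noted: active = mean inhibition above about 50% in the one-dose retest (limit read from the data); inactive = the rest.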

SMILES | SENP8 block-1 | Apaf1 inhib | SENP1 FRET inh | SENP6 inh | SENP8 block-2 | SENP7 inh | SENP8 confirm | SENP6 conf | SENP7 conf | Casp3 SENP sel | Luc interf
COc1ccc(/C=N/N2CCN(c3ccccc3OC)CC2)cc1OC | - | - | - | - | - | - | . | . | . | . | .
O=C(CC(c1ccccc1)C1CCCCC1=O)c1ccccc1 (centres undefined) | - | . | - | . | . | . | . | . | . | . | .
O=C(Nc1ccc(NC(=O)c2cccc([N+](=O)[O-])c2)cc1)c1cccc([N+](=O)[O-])c1 | - | - | - | - | - | - | . | . | . | . | .
CN1CCN(CCCNC(=O)c2ccc(/C=C3\Oc4ccccc4N(Cc4ccccc4F)C3=O)cc2)CC1 | - | - | - | - | - | - | . | . | . | . | .
C[C@H]1COc2cc(N3CCC[C@@H]3CO)ccc2S(=O)(=O)N1 | - | . | - | . | . | . | . | . | . | . | .
O=C(Nc1ccc(SC(F)(F)F)cc1)c1ccccn1 | - | - | - | 92.8 | 89.3 | 92.9 | 85.6 | 93.5 | 86.7 | 60.8 | -
N#C/C(=C/c1ccco1)c1nc2ccccc2s1 | - | - | - | - | 86 | 78 | 82 | 86 | 95 | 85 | 55
CC(=O)CSc1nc2cc3c(cc2cc1C#N)OCCO3 | - | - | - | 91 | 95 | 97 | 84 | 87 | 58 | 86 | -
CCn1c(Cc2ccccc2)nnc1SC(C)C(=O)NC1CC1 (centres undefined) | - | - | - | - | 91 | - | - | - | - | - | -
CSc1cccc(NC(=S)N2CCC(N(C)C(C)C)CC2)c1 | - | - | - | - | - | - | . | . | . | . | .
O=C(Nc1ccc(O)cc1C(=O)O)c1cccs1 | - | - | - | 50.1 | - | - | 52.3 | - | 82.5 | 79.4 | 60.8
O=C(CCCc1ccccc1)c1ccc2c(c1)OCCO2 | - | - | - | 92.2 | 92.6 | 95.7 | 94.9 | 96.6 | 102.0 | 90.8 | 66.7
Cc1nc(NC(=O)c2cccnc2)ccc1Br | - | - | - | - | - | - | . | . | . | . | .
COc1ccc(/C(N)=N/OC(=O)CSc2ccccc2)cc1 | - | - | - | 77 | - | 63 | 57 | 65 | 87 | . | -
COc1ccccc1CNc1nc2cc(-c3ccccc3C)sc2c(=O)n1C | - | . | - | . | . | . | . | . | . | . | .
Cc1ccc(S(=O)(=O)N2CCN(c3ccc([N+](=O)[O-])c(Sc4nncn4C)c3)CC2)cc1 | - | - | - | - | - | - | . | . | . | . | .
S=C1NC(c2ccccc2)N2C(=S)NC(c3ccccc3)N12 (centres undefined) | - | - | - | 69 | - | 52 | - | - | - | - | -
Cc1cc(C)n(-c2ccc(C(=O)Oc3ccc4c(c3)OCO4)cc2)n1 | - | - | - | - | - | 67.2 | 61.5 | 70.5 | 91.1 | 67.3 | 56.8
CCc1noc(C)c1C(=O)NCCc1ccc(Cl)cc1 | - | - | - | - | - | - | . | . | . | . | .
CCOc1ccc(S(=O)(=O)NNS(=O)(=O)c2ccc(C)cc2C)cc1 | - | - | - | - | - | - | . | . | . | . | .
CC(C)(C)c1ccc(-c2nc3cc(N)ccc3o2)cc1 | - | - | - | 83 | 74 | 78 | - | 84 | 95 | - | 77
CSc1ncccc1C(=O)Nc1nc2ccc(S(C)(=O)=O)cc2s1 | - | - | - | - | - | - | . | . | . | . | .
COC(=O)c1ccc(OC(=O)/C=C/c2ccco2)cc1 | - | - | - | 83.0 | 78.2 | 76.5 | 83.8 | 86.0 | 73.2 | 74.0 | -
Cc1ccc(F)cc1N=Cc1c(O)c2ccccc2oc1=O | - | - | - | - | - | - | . | . | . | . | .
COc1ccccc1/C=C/c1ccc2cccc(O)c2n1 | - | - | - | 81 | 51 | - | - | 72 | 92 | 57 | -
SMILES | SENP8 block-1 | Apaf1 inhib | SENP1 FRET inh | SENP6 inh | SENP8 block-2 | SENP7 inh | SENP8 confirm | SENP6 conf | SENP7 conf | Casp3 SENP sel | Luc interf
O=C1/C(=C/C=C/c2ccco2)SC(=S)N1NS(=O)(=O)c1ccccc1 | - | - | - | - | - | - | . | . | . | . | .
O=C(Nc1ccc(OC(=O)c2ccco2)cc1)c1ccco1 | - | - | - | 83 | - | 86 | 67 | 62 | 90 | 53 | 80
O=C(Nc1cccc(Cl)c1)c1ccccc1 | - | - | - | - | - | - | . | . | . | . | .
CN1CCN(C(=O)c2cccc(-c3cc(O)c4ncccc4c3)c2)CC1 | - | - | - | - | - | - | . | . | . | . | .
Cc1ccccc1NC(=O)C(C)OC(=O)CCC(=O)c1ccccc1 (centres undefined) | - | . | - | . | . | . | . | . | . | . | .
O=C(Nc1ccc(Br)c(Cl)c1)c1ccco1 | - | - | - | 84 | - | 70 | 61 | 58 | 84 | - | 69
COc1ccc(C(=O)c2cc3cccc(OC)c3o2)cc1 | - | - | - | 84 | 82 | 83 | 88 | 86 | 97 | 76 | 66
Cc1[nH]n(C(N)=S)c(=O)c1N=Nc1cccc([N+](=O)[O-])c1C | - | - | - | 96 | 88 | 71 | 96 | 95 | 102 | 92 | 88
CCOC(=O)C1=C[C@@H](c2ccccc2)N(S(=O)(=O)c2ccc(C)cc2)[C@H]1c1cccc(Cl)c1 | - | . | - | . | . | . | . | . | . | . | .
CCCS(=O)(=O)NC(=O)C1(C)CCN(C(=O)c2ccnc(Cl)c2)C1 (centres undefined) | - | . | - | . | . | . | . | . | . | . | .
CSCCC(NC(=O)c1ccccc1)C(=O)O (centres undefined) | - | - | - | - | - | - | . | . | . | . | .
O=C(Nc1cccc(C(=O)O)c1)Nc1ccc2c(c1)OCO2 | - | - | - | 96.4 | 92.5 | 99.8 | 97.0 | 97.0 | 101.4 | 93.3 | 96.3
Brc1cc2c(cc1-c1nc3ccccc3s1)OCO2 | - | - | - | - | - | - | . | . | . | . | .
N#Cc1ccsc1NC(=O)CSc1nnnn1-c1ccc(O)cc1 | - | - | - | 52 | - | - | - | - | 61 | - | -
CCN(CC(=O)Nc1ccccc1OC)C(=O)CN1C(=O)NC(C)(c2ccc(C)cc2)C1=O (centres undefined) | - | - | - | - | - | - | . | . | . | . | .
C(=N\NC1=Nc2cccc3cccc1c23)/c1ccccc1 | - | - | - | 61.8 | - | - | - | - | 83.4 | - | -
CSc1ccccc1NC(=O)Nc1ccc(F)c(Cl)c1 | - | - | - | 76.9 | 67.8 | 86.6 | - | 75.5 | 96.5 | 68.4 | 71.8
O=C(c1ccc(-c2ccccc2)cc1)c1ccc([N+](=O)[O-])cc1 | . | - | . | - | - | - | . | . | . | . | .
COc1ccc(NC(=O)n2ncc3cc(Cl)ccc32)cc1OC | - | - | - | 60 | - | - | - | 59 | - | - | -
Oc1ccc(Cl)cc1CNc1cccc2cccnc12 | - | 91 | - | 84 | 88 | 65 | - | - | - | - | -
